Results published in ChEMBL document CHEMBL1154842, “Synthesis, radiolabeling, and biological evaluation of (R)- and (S)-2-amino-3-[(18)F]fluoro-2-methylpropanoic acid (FAMP) and (R)- and (S)-3-[(18)F]fluoro-2-methyl-2-N-(methylamino)propanoic acid (NMeFAMP) as potential PET radioligands for imaging brain tumors” (J Med Chem, 2010).

Legend:
Pancreas [1] = assay: Biodistribution in pancreas of Fischer 344 rat bearing rat 9L cells at 20 uCi, iv after 30 mins; assay type: ADME, organism-based; details: in vivo, 0.5 h
Method in brief: (§1)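 Male Fischer 344 rats (200–250 g) carrying intracranial 9L gliosarcoma (5×10^4 cells implanted stereotactically, 10–12 days growth), under ketamine:xylazine anaesthesia. About 20 μCi tracer in 0.5 mL sterile saline given via tail-vein catheter. Groups of 4–5 were killed by intracardiac KCl at 15 (NMeFAMP only), 30, 60 or 120 min. Tissues were weighed and gamma-counted, decay-corrected, and reported as %ID/g, mean ± SD.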

Pancreas [2] = assay: Biodistribution in pancreas of Fischer 344 rat bearing rat 9L cells at 20 uCi, iv after 60 mins; assay type: ADME, organism-based; details: in vivo, 1 h; method in brief: as §1
Kidney [3] = assay: Biodistribution in kidney of Fischer 344 rat bearing rat 9L cells at 20 uCi, iv after 60 mins; assay type: ADME, organism-based; details: in vivo, 1 h; method in brief: as §1
[4] = Biodistribution in tumor of Fischer 344 rat bearing rat 9L cells at 20 uCi, iv after 30 mins; assay type: ADME, organism-based, Neoplasm; details: in vivo, 0.5 h; method in brief: as §1
Bone [5] = assay: Biodistribution in bone of Fischer 344 rat bearing rat 9L cells at 20 uCi, iv after 15 mins; assay type: ADME, organism-based, Bone element; details: in vivo, 0.25 h; method in brief: as §1
Heart [6] = assay: Biodistribution in heart of Fischer 344 rat bearing rat 9L cells at 20 uCi, iv after 60 mins; assay type: ADME, organism-based; details: in vivo, 1 h; method in brief: as §1
Kidney [7] = assay: Biodistribution in kidney of Fischer 344 rat bearing rat 9L cells at 20 uCi, iv after 15 mins; assay type: ADME, organism-based; details: in vivo, 0.25 h; method in brief: as §1
Heart [8] = assay: Biodistribution in heart of Fischer 344 rat bearing rat 9L cells at 20 uCi, iv after 120 mins; assay type: ADME, organism-based; details: in vivo, 2 h; method in brief: as §1
[9] = Ratio of drug level from tumor to brain of Fischer 344 rat bearing rat 9L cells at 20 uCi, iv after 120 mins; assay type: ADME, organism-based; details: in vivo, 2 h
Spleen [10] = assay: Biodistribution in spleen of Fischer 344 rat bearing rat 9L cells at 20 uCi, iv after 30 mins; assay type: ADME, organism-based; details: in vivo, 0.5 h; method in brief: as §1
Spleen [11] = assay: Biodistribution in spleen of Fischer 344 rat bearing rat 9L cells at 20 uCi, iv after 120 mins; assay type: ADME, organism-based; details: in vivo, 2 h; method in brief: as §1
Brain [12] = assay: Biodistribution in brain of Fischer 344 rat bearing rat 9L cells at 20 uCi, iv after 30 mins; assay type: ADME, organism-based; details: in vivo, 0.5 h; method in brief: as §1
Kidney [13] = assay: Biodistribution in kidney of Fischer 344 rat bearing rat 9L cells at 20 uCi, iv after 120 mins; assay type: ADME, organism-based; details: in vivo, 2 h; method in brief: as §1
Bone [14] = assay: Biodistribution in bone of Fischer 344 rat bearing rat 9L cells at 20 uCi, iv after 120 mins; assay type: ADME, organism-based, Bone element; details: in vivo, 2 h; method in brief: as §1
Lung [15] = assay: Biodistribution in lung of Fischer 344 rat bearing rat 9L cells at 20 uCi, iv after 120 mins; assay type: ADME, organism-based; details: in vivo, 2 h; method in brief: as §1
Bone [16] = assay: Biodistribution in bone of Fischer 344 rat bearing rat 9L cells at 20 uCi, iv after 30 mins; assay type: ADME, organism-based, Bone element; details: in vivo, 0.5 h; method in brief: as §1
Heart [17] = assay: Biodistribution in heart of Fischer 344 rat bearing rat 9L cells at 20 uCi, iv after 30 mins; assay type: ADME, organism-based; details: in vivo, 0.5 h; method in brief: as §1
Lung [18] = assay: Biodistribution in lung of Fischer 344 rat bearing rat 9L cells at 20 uCi, iv after 60 mins; assay type: ADME, organism-based; details: in vivo, 1 h; method in brief: as §1
[19] = Biodistribution in testis of Fischer 344 rat bearing rat 9L cells at 20 uCi, iv after 30 mins; assay type: ADME, organism-based; details: in vivo, 0.5 h; method in brief: as §1
Liver [20] = assay: Biodistribution in liver of Fischer 344 rat bearing rat 9L cells at 20 uCi, iv after 120 mins; assay type: ADME, organism-based; details: in vivo, 2 h; method in brief: as §1
Bone [21] = assay: Biodistribution in bone of Fischer 344 rat bearing rat 9L cells at 20 uCi, iv after 60 mins; assay type: ADME, organism-based, Bone element; details: in vivo, 1 h; method in brief: as §1
[22] = rat, in vivo, iv, 1 h
Brain [23] = assay: Biodistribution in brain of Fischer 344 rat bearing rat 9L cells at 20 uCi, iv after 15 mins; details: in vivo
Muscle tissue [24] = assay: Biodistribution in muscle of Fischer 344 rat bearing rat 9L cells at 20 uCi, iv after 15 mins; assay type: ADME, organism-based; details: in vivo, 0.25 h; method in brief: as §1
Blood [25] = assay: Biodistribution in blood of Fischer 344 rat bearing rat 9L cells at 20 uCi, iv after 60 mins; assay type: ADME, organism-based; details: in vivo, 1 h; method in brief: as §1
Liver [26] = assay: Biodistribution in liver of Fischer 344 rat bearing rat 9L cells at 20 uCi, iv after 30 mins; assay type: ADME, organism-based; details: in vivo, 0.5 h; method in brief: as §1
Blood [27] = assay: Biodistribution in blood of Fischer 344 rat bearing rat 9L cells at 20 uCi, iv after 15 mins; assay type: ADME, organism-based; details: in vivo, 0.25 h; method in brief: as §1
[28] = Biodistribution in testis of Fischer 344 rat bearing rat 9L cells at 20 uCi, iv after 60 mins; assay type: ADME, organism-based; details: in vivo, 1 h; method in brief: as §1
[29] = Biodistribution in testis of Fischer 344 rat bearing rat 9L cells at 20 uCi, iv after 120 mins; assay type: ADME, organism-based; details: in vivo, 2 h; method in brief: as §1
Muscle tissue [30] = assay: Biodistribution in muscle of Fischer 344 rat bearing rat 9L cells at 20 uCi, iv after 60 mins; assay type: ADME, organism-based; details: in vivo, 1 h; method in brief: as §1
Kidney [31] = assay: Biodistribution in kidney of Fischer 344 rat bearing rat 9L cells at 20 uCi, iv after 30 mins; assay type: ADME, organism-based; details: in vivo, 0.5 h; method in brief: as §1
Lung [32] = assay: Biodistribution in lung of Fischer 344 rat bearing rat 9L cells at 20 uCi, iv after 30 mins; assay type: ADME, organism-based; details: in vivo, 0.5 h; method in brief: as §1
Pancreas [33] = assay: Biodistribution in pancreas of Fischer 344 rat bearing rat 9L cells at 20 uCi, iv after 120 mins; assay type: ADME, organism-based; details: in vivo, 2 h; method in brief: as §1
Muscle tissue [34] = assay: Biodistribution in muscle of Fischer 344 rat bearing rat 9L cells at 20 uCi, iv after 120 mins; assay type: ADME, organism-based; details: in vivo, 2 h; method in brief: as §1
Muscle tissue [35] = assay: Biodistribution in muscle of Fischer 344 rat bearing rat 9L cells at 20 uCi, iv after 30 mins; assay type: ADME, organism-based; details: in vivo, 0.5 h; method in brief: as §1
Pancreas [36] = assay: Biodistribution in pancreas of Fischer 344 rat bearing rat 9L cells at 20 uCi, iv after 15 mins; assay type: ADME, organism-based; details: in vivo, 0.25 h; method in brief: as §1
Liver [37] = assay: Biodistribution in liver of Fischer 344 rat bearing rat 9L cells at 20 uCi, iv after 15 mins; assay type: ADME, organism-based; details: in vivo, 0.25 h; method in brief: as §1
Blood [38] = assay: Biodistribution in blood of Fischer 344 rat bearing rat 9L cells at 20 uCi, iv after 120 mins; assay type: ADME, organism-based; details: in vivo, 2 h; method in brief: as §1
[39] = Ratio of drug level from tumor to brain of Fischer 344 rat bearing rat 9L cells at 20 uCi, iv after 60 mins; details: in vivo, 1 h
Lung [40] = assay: Biodistribution in lung of Fischer 344 rat bearing rat 9L cells at 20 uCi, iv after 15 mins; assay type: ADME, organism-based; details: in vivo, 0.25 h; method in brief: as §1
[41] = Biodistribution in testis of Fischer 344 rat bearing rat 9L cells at 20 uCi, iv after 15 mins; assay type: ADME, organism-based; details: in vivo, 0.25 h; method in brief: as §1
Spleen [42] = assay: Biodistribution in spleen of Fischer 344 rat bearing rat 9L cells at 20 uCi, iv after 15 mins; assay type: ADME, organism-based; details: in vivo, 0.25 h; method in brief: as §1
Heart [43] = assay: Biodistribution in heart of Fischer 344 rat bearing rat 9L cells at 20 uCi, iv after 15 mins; assay type: ADME, organism-based; details: in vivo, 0.25 h; method in brief: as §1
Brain [44] = assay: Biodistribution in brain of Fischer 344 rat bearing rat 9L cells at 20 uCi, iv after 15 mins; assay type: ADME, organism-based; details: in vivo, 0.25 h; method in brief: as §1
[45] = rat, in vivo, iv, 1 h; remark: listed apart in the source
Blood [46] = assay: Biodistribution in blood of Fischer 344 rat bearing rat 9L cells at 20 uCi, iv after 30 mins; assay type: ADME, organism-based; details: in vivo, 0.5 h; method in brief: as §1
Liver [47] = assay: Biodistribution in liver of Fischer 344 rat bearing rat 9L cells at 20 uCi, iv after 60 mins; assay type: ADME, organism-based; details: in vivo, 1 h; method in brief: as §1
Spleen [48] = assay: Biodistribution in spleen of Fischer 344 rat bearing rat 9L cells at 20 uCi, iv after 60 mins; assay type: ADME, organism-based; details: in vivo, 1 h; method in brief: as §1

CN[C@](C)(C[18F])C(=O)O.Cl
Drug uptake (Pancreas [1]): 3.4 % ID/g | Drug uptake (Pancreas [2]): 4.34 % ID/g | Drug uptake (Kidney [3]): 5.18 % ID/g | Ratio [4]: 30.2 | Drug uptake (Bone [5]): 0.46 % ID/g | Drug uptake (Heart [6]): 0.31 % ID/g | Drug uptake (Kidney [7]): 11.58 % ID/g | Drug uptake (Heart [8]): 0.21 % ID/g | Ratio [9]: 35.4 | Drug uptake (Spleen [10]): 0.51 % ID/g | Drug uptake (Spleen [11]): 0.49 % ID/g | Drug uptake (Brain [12]): 0.06 % ID/g | Drug uptake (Kidney [13]): 2.22 % ID/g | Drug uptake (Bone [14]): 0.25 % ID/g | Drug uptake (Lung [15]): 0.42 % ID/g | Drug uptake (Bone [16]): 0.32 % ID/g | Drug uptake (Heart [17]): 0.3 % ID/g | Drug uptake (Lung [18]): 0.5 % ID/g | Drug uptake [19]: 0.13 % ID/g | Drug uptake (Liver [20]): 0.6 % ID/g | Drug uptake (Bone [21]): 0.37 % ID/g | Drug uptake [22]: 1.46 % ID/g | Ratio (Brain [23]): 20.4 | Drug uptake (Muscle tissue [24]): 0.25 % ID/g | Drug uptake (Blood [25]): 0.24 % ID/g | Drug uptake (Liver [26]): 0.71 % ID/g | Drug uptake (Blood [27]): 0.54 % ID/g | Drug uptake [28]: 0.13 % ID/g | Drug uptake [29]: 0.08 % ID/g | Drug uptake (Muscle tissue [30]): 0.24 % ID/g | Drug uptake (Kidney [31]): 9.48 % ID/g | Drug uptake (Lung [32]): 0.87 % ID/g | Drug uptake (Pancreas [33]): 3.78 % ID/g | Drug uptake (Muscle tissue [34]): 0.22 % ID/g | Drug uptake (Muscle tissue [35]): 0.26 % ID/g | Drug uptake (Pancreas [36]): 3.52 % ID/g | Drug uptake (Liver [37]): 0.83 % ID/g | Drug uptake (Blood [38]): 0.14 % ID/g | Ratio [39]: 28.7 | Drug uptake (Lung [40]): 0.86 % ID/g | Drug uptake [41]: 0.19 % ID/g | Drug uptake (Spleen [42]): 0.57 % ID/g | Drug uptake (Heart [43]): 0.32 % ID/g | Drug uptake (Brain [44]): 0.06 % ID/g | Drug uptake [45]: 0.05 % ID/g | Drug uptake (Blood [46]): 0.31 % ID/g | Drug uptake (Liver [47]): 0.88 % ID/g | Drug uptake (Spleen [48]): 0.53 % ID/g
